An excerpt weighted towards active compounds, which were near 6.7% of everything screened.
CHOP inhibitor = blocks CHOP induction under ER stress; CHO-K1 CHOP-promoter luciferase, tunicamycin-induced, 15-18 h; inhibition, % at 10 µM; 220,000 tested, 3.8% active; AID 2732;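 active means compounds that reduced the stress-induced luciferase reporter signal by more than about 70% of percent inhibition, limit read from the data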;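 further: 0% = tunicamycin plus vehicle and 100% = wells without tunicamycin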
PREPL inhibitor = human PREPL enzyme inhibition; Q4J6C6; recombinant PREPL, fluorescence polarization activity-based probe; inhibition, % at 5.96 µM; 320,000 tested, 0.68% active; in the data active means inhibition above about 43%;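 further: 0% = enzyme with DMSO and 100% = wells lacking enzyme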
Target sequence (Q4J6C6 whole entry, looked up): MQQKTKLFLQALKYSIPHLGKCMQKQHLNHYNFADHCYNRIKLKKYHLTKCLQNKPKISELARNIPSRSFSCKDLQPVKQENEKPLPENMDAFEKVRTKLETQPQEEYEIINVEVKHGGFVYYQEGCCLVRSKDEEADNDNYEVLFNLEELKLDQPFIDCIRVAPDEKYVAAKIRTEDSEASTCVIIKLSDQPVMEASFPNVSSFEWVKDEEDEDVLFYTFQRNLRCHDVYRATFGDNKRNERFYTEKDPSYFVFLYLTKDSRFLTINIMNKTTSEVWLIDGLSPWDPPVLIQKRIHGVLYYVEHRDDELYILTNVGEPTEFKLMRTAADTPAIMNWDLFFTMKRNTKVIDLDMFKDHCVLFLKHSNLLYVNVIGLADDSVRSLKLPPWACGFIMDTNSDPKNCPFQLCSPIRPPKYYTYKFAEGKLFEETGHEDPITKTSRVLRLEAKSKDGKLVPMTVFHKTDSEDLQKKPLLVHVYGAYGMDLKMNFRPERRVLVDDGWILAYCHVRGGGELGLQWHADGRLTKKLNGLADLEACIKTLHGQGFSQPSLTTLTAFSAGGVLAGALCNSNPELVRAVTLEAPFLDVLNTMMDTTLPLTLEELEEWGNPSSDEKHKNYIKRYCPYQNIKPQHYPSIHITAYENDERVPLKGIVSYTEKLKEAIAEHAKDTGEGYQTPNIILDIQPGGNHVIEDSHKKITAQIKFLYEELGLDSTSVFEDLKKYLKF
NR3A LBD binder = NR3A (human) ligand-binding domain modulation; NR3A LBD differential scanning fluorimetry, Tm shift; 0% = protein alone, 100% = glycine-bound protein; AID 1259313; Tm shift relative to glycine control, % at 25 µM; 340,000 tested, 2.5% active;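 active means melting temperature shift of at least 10% of the positive control shift, at one fixed dose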
Beta apoptosis = blocks beta cell apoptosis. INS-1E cytokine-induced death, ATP luminescence, 48 h; percent of positive-control rescue, neutral wells zero. protection from apoptosis, % (concentration not given with the values). 300,000 tested, 0.8% active. AID 435005;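 active means Every replicate reaches about 75%, or at least half do and their mean reaches it too, limit read from the data; inconclusive means At least half of replicates reach the limit but their mean does not; inactive means Under half of replicates reach the limit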;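 further: 0% = cytokine-treated negative control wells and 100% = positive control rescue; higher means more ATP so stronger rescue from cytokine killing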
CSC inhib = cancer stem cell inhibition; cancer stem cell-like cells viability, luminescence; inhibition, % at 7.5 µM; 300,000 tested, 1.1% active; AID 2717; in the data active means inhibition above about 75%; inconclusive means no clear call, values can overlap the other calls; tested in HMLE shEcad cells
T cruzi repl = T. cruzi replication inhibition. T. cruzi beta-gal in NIH3T3, luminescence, 90 h. inhibition, % (test concentration not listed). 300,000 tested, 1.4% active. AID 1885;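 active means mean inhibition across valid replicates above about 55%, limit read from the data; inconclusive means mean below that limit but half or more replicates reach it; inactive means mean below it, under half of replicates reach it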;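 further: signal also drops with host cell toxicity which is not excluded here; 0% = plate median of DMSO wells and 100% = zero luminescence signal; higher percent means less beta-gal luminescence so fewer parasites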
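Assay system: NIH/3T3 fibroblasts plus reporter T. cruzi. Amount: NIH/3T3 cells, 5,000 per well. Buffer or medium: DMEM, 2% fetal bovine serum. Doses: compound pinned at 50 nL/well, DMSO. Schedule: ≥90 h infection period, 3 h prior cell attachment. Signal: luminescent β-galactosidase signal after 60 min lysis. Read-out: parasite load inhibition, %.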
* hit, by the source's call.

Results for CCC(=O)Nc1ccc(-c2cc(-c3ccccc3)nc(-c3ccc(NC(=O)CC)cc3)n2)cc1 ?
CHOP inhibitor: 10; PREPL inhibitor: -6; NR3A LBD binder: 16*; Beta apoptosis: 17; CSC inhib: -4; T cruzi repl: 17

How did COc1ccc(CNC(=O)Cn2cc(C)c(=O)[nH]c2=O)cc1 do in these assays?
NR3A LBD binder: -2

What do the screens show for `CCOC(=O)Cn1nc(-c2ccc(Cl)cc2)cc1N`?
CHOP inhibitor: 9; PREPL inhibitor: 9; NR3A LBD binder: 1; CSC inhib: -11; T cruzi repl: 1

What do the screens show for `COc1cccc(C(=O)/C=C/Nc2ccc(S(=O)(=O)Nc3cccc(C(C)=O)c3)cc2)c1`?
CHOP inhibitor: 61; PREPL inhibitor: -5; NR3A LBD binder: 13*; Beta apoptosis: 16; CSC inhib: 5; T cruzi repl: 4

What do the screens show for `CC(C)OC(=O)NCCOC(=O)Nc1ccc(Cl)cc1`?
CHOP inhibitor: -2; PREPL inhibitor: 2; NR3A LBD binder: 25*; Beta apoptosis: -2; CSC inhib: -7; T cruzi repl: 4

What do the screens show for `CCOC(=O)C1=C(c2ccccc2)NC(SCC(=O)Nc2ccc(C)cc2)=C(C#N)C1c1ccco1` (centres undefined)?
CHOP inhibitor: 94*; PREPL inhibitor: 8; NR3A LBD binder: 4; Beta apoptosis: 3; CSC inhib: 6; T cruzi repl: 65*

How did COc1c(S(=O)(=O)NCCN2CCOCC2)ccc(Cl)c1Cl do in these assays?
CHOP inhibitor: 11; PREPL inhibitor: 44*; NR3A LBD binder: 0; Beta apoptosis: 1; CSC inhib: 2; T cruzi repl: 7

How did COc1cccc2sc(Nc3nc(-c4ccncc4)cs3)nc12 do in these assays?
CHOP inhibitor: -24; PREPL inhibitor: 5; NR3A LBD binder: -2; Beta apoptosis: 34; CSC inhib: 49; T cruzi repl: 76*

How did COc1ccc(N2CCC(CNS(=O)(=O)c3cccc(C(F)(F)F)c3)C2)cc1 (centres undefined) do in these assays?
CHOP inhibitor: 74*; PREPL inhibitor: 9; NR3A LBD binder: 0; Beta apoptosis: 0; CSC inhib: 7

What do the screens show for `COc1ccc(N=N/C(=C\O)C(=O)c2cccs2)cc1`?
CHOP inhibitor: 72*; PREPL inhibitor: 14; NR3A LBD binder: 0; CSC inhib: 88*; T cruzi repl: 1

How did CCOC(=O)c1ccc(NS(=O)(=O)c2c(C)[nH]c(C)c2C(=O)N2CCCCC2)cc1 do in these assays?
PREPL inhibitor: 1; NR3A LBD binder: -1; CSC inhib: 4; T cruzi repl: 9

How did COc1ccc(-c2nc(C(=O)NCCCN3CCOCC3)cc3c2[nH]c2ccccc23)cc1OC do in these assays?
PREPL inhibitor: 17; NR3A LBD binder: -2; Beta apoptosis: 32; CSC inhib: -3; T cruzi repl: 21

Results for CCOC(=O)[C@@H]1[C@H]2COc3ccccc3[C@H]2N2C(=O)N(c3ccc(Cl)cc3)C(=O)[C@@]12C ?
PREPL inhibitor: -88; NR3A LBD binder: 3; Beta apoptosis: 2; CSC inhib: 1; T cruzi repl: 13

Results for COC(=O)[C@H](CC(C)C)NC(=O)c1cc2c(cn1)[nH]c1ccccc12 ?
PREPL inhibitor: 7; NR3A LBD binder: -8; Beta apoptosis: 1; CSC inhib: -1; T cruzi repl: -8

What do the screens show for `COC(=O)c1cn(-c2ccccc2)nc1-c1ccncc1`?
CHOP inhibitor: 6; PREPL inhibitor: 20; NR3A LBD binder: 2; Beta apoptosis: -1; T cruzi repl: 0

What do the screens show for `CN(C(=O)c1cccc(NC(=O)Cc2ccc(NC(=O)C3CCCN(S(=O)(=O)c4cccc([N+](=O)[O-])c4)C3)cc2)c1)C1CCCCC1` (centres undefined)?
NR3A LBD binder: 10*

How did Cc1onc(-c2ccccc2Cl)c1C(=O)OCC(=O)N1CCC(C)CC1 do in these assays?
PREPL inhibitor: 19; NR3A LBD binder: 9; Beta apoptosis: 0; CSC inhib: -15

Results for CCOC(=O)Cn1cnc2c(nnn2-c2ccc(F)cc2)c1=O ?
PREPL inhibitor: 6; NR3A LBD binder: 0; Beta apoptosis: -8; CSC inhib: 0; T cruzi repl: -15

Results for CC(C(=O)N(C)Cc1ccccc1)N1CCN(C/C=C/c2ccccc2)CC1 (centres undefined) ?
CHOP inhibitor: 15; PREPL inhibitor: 17; NR3A LBD binder: 0; Beta apoptosis: -4; T cruzi repl: 60*

How did O=C(Cn1cnc2cc([N+](=O)[O-])ccc2c1=O)NCCc1ccc(F)cc1 do in these assays?
CHOP inhibitor: 18; PREPL inhibitor: 22; NR3A LBD binder: -3; Beta apoptosis: -2; CSC inhib: 5; T cruzi repl: 44

How did O=C(CN1CCC(C(O)(c2ccccc2)c2ccccc2)CC1)Nc1ccccc1 do in these assays?
CHOP inhibitor: -5; PREPL inhibitor: 2; NR3A LBD binder: 3; Beta apoptosis: 5; CSC inhib: 15; T cruzi repl: 17

Results for Cc1ccc(/C(N)=N/OC(=O)c2ccc3ccccc3c2)cc1 ?
PREPL inhibitor: 2; NR3A LBD binder: 27*; Beta apoptosis: -5; CSC inhib: -7; T cruzi repl: 2

What do the screens show for `COc1ccccc1-c1csc(NC(=O)c2ccc(N3C(=O)CCC3=O)cc2)n1`?
CHOP inhibitor: 63; PREPL inhibitor: 2; NR3A LBD binder: 34*; Beta apoptosis: 2; T cruzi repl: -14

What do the screens show for `c1ccc(NCc2nc3ccccc3n2CCOc2ccccc2)cc1`?
CHOP inhibitor: 18; PREPL inhibitor: 18; NR3A LBD binder: -4; Beta apoptosis: 3; CSC inhib: 15; T cruzi repl: 30

How did CCOc1ccc2nc(NC(=O)Nc3cccs3)sc2c1 do in these assays?
CHOP inhibitor: -18; PREPL inhibitor: 22; NR3A LBD binder: 26*; CSC inhib: 12; T cruzi repl: 23

How did CCN(c1ccccc1)S(=O)(=O)c1ccc(Cl)c(NC(=O)CN2CCN(C)CC2)c1 do in these assays?
PREPL inhibitor: 0; NR3A LBD binder: -3; Beta apoptosis: -2

How did CN(C)NC(=O)c1ccc([N+](=O)[O-])s1 do in these assays?
CHOP inhibitor: -3; PREPL inhibitor: 14; NR3A LBD binder: 2; Beta apoptosis: 5; CSC inhib: -10; T cruzi repl: 22

How did Nc1c(C(=O)NCc2ccccc2)c2nc3ccccc3nc2n1-c1ccc2c(c1)OCO2 do in these assays?
CHOP inhibitor: 79*; PREPL inhibitor: 17; NR3A LBD binder: 0; CSC inhib: 15; T cruzi repl: 41

How did Cc1ccc(NCC(=O)c2ccccc2)cc1Cl do in these assays?
CHOP inhibitor: -5; PREPL inhibitor: 7; NR3A LBD binder: -2; Beta apoptosis: -4; CSC inhib: 0; T cruzi repl: -14

How did COc1ccc(C(NC(C)=O)c2ccc3cccnc3c2O)c(OC)c1 (centres undefined) do in these assays?
PREPL inhibitor: 13; NR3A LBD binder: -3; Beta apoptosis: 109*; CSC inhib: 45; T cruzi repl: 53

Screening results: PubChem, several laboratories
